Tests used:
Liver [1] = test: Unbound intrinsic clearance in mouse liver microsomes; format: ADME, microsome
Method in brief: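 Liver microsome stability is expressed as unbound intrinsic clearance, Cl_int,u, in L/hr/kg. Dextromethorphan served as the in-house low-clearance reference control and verapamil as the high-clearance reference control.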

[2] = Apparent oral plasma clearance in human at 1 mg; format: ADME
Method in brief: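 Clinical PK in subjects with cancer after a single 1 mg oral dose, n = 3. Apparent clearance was reported as PO CLp/F in L/hr.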

Liver [3] = test: Unbound intrinsic clearance in rat liver microsomes at 10 uM preincubated for 5 mins followed by NADPH addition measured after 60 mins by HPLC-UV-MS analysis; format: ADME, microsome; conditions: 1 h
[4] = Plasma clearance in iv dosed monkey; format: ADME, organism-based, Macaca mulatta; conditions: rhesus monkey
[5] = Intrinsic clearance in dog liver microsomes; format: ADME, Canis lupus familiaris, microsome; conditions: read-out: CLH (converted)
[6] = target: Bromodomain testis-specific protein (Homo sapiens, UniProt Q58F21); test: Binding affinity to BRDT BD1 to BD2 (N21 to P380 residues) (unknown origin)
[7] = Half life in mouse at 10 mg/kg, po; format: ADME, organism-based; conditions: in vivo
Translocator protein = Translocator protein (Homo sapiens, UniProt P30536); test: Antagonist activity at peripheral benzodiazepine receptor (unknown origin)
[8] = target: Adenosine receptor A2a (Homo sapiens) (UniProt P29274); conditions: HEK293, 10 uM
[9] = Oral bioavailability in dog; format: ADME, organism-based, Canis lupus familiaris; conditions: in vivo
[10] = target: Chromatin remodeling regulator CECR2 (Homo sapiens, UniProt Q9BXF3); test: Binding affinity to human CECR2 (P423 to D543 residues) expressed in bacterial expression system by BROMOscan assay
Rattus norvegicus [11] = test: Unbound AUC in rat at 1 mg/kg, po; conditions: in vivo
[12] = Intrinsic clearance in rat hepatocytes; format: ADME, cell-based, Hepatocyte; conditions: read-out: CLH (converted)
[13] = target: SWI/SNF-related matrix-associated actin-dependent regulator of chromatin subfamily A member 4 (Homo sapiens, UniProt P51532); test: Binding affinity to human SMARCA4 (A1448 to S1575 residues) expressed in bacterial expression system by BROMOscan assay
[14] = target: Adenosine receptor A1 (Homo sapiens) (UniProt P30542); test: Displacement of [3H]-DPCPX from recombinant human adenosine A1 receptor expressed in CHO cells at 10 uM; format: cell-based
[15] = target: Bromodomain-containing protein 4 (Homo sapiens, UniProt O60885); test: Binding affinity to N-terminal His6-tagged human BRD4 BD1 to BD2 (K57 to K550 residues) by isothermal titration calorimetry
[16] = target: Bromodomain-containing protein 8 (Homo sapiens, UniProt Q9H0E9); test: Binding affinity to human BRD8 (1) (S700 to F854 residues) expressed in mammalian expression system by BROMOscan assay
[17] = target: Bromodomain-containing protein 9 (Homo sapiens, UniProt Q9H8M2); test: Binding affinity to human BRD9 (R130 to V259 residues) expressed in bacterial expression system by BROMOscan assay
[18] = target: Bromodomain-containing protein 3 (Homo sapiens, UniProt Q15059); test: Binding affinity to BRD3 BD1 to BD2 (P24 to A416 residues) (unknown origin)
[19] = Intrinsic clearance in monkey hepatocytes; format: ADME, cell-based, Macaca mulatta, Hepatocyte; conditions: rhesus monkey, read-out: CLH (converted)
Mus musculus [20] = test: Inhibition of LPS-induced IL-6 release in po dosed CD-1 mouse serum assessed as plasma concentration required to show 50% inhibition administered for 1 hr followed by LPS challenge measured after 2 hrs by immunoassay; format: functional, organism-based
Method in brief: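 Compound given orally to mice, followed by an LPS challenge. Plasma IL-6 and plasma compound concentration were both measured 2 hours after LPS. Inhibition was related to dose and to plasma concentration at the time of cytokine measurement. Values are mean ± SE, n=5 per group.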

Mus musculus [21] = test: Unbound AUC in mouse at 10 mg/kg, po; format: ADME, organism-based; conditions: in vivo
Method in brief: (§1)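 Mouse PK: 3 mg/kg IV and 10 mg/kg PO. Clearance is expressed unbound, Cl_p,u in L/hr/kg. AUC is unbound, in µM*hr. FaFg is computed as F/(1-Clp/Qh), with mouse liver blood flow Qh 5.2 L/hr/kg. Unbound plasma fraction was measured separately.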

[22] = target: Translocator protein (Rattus norvegicus) (UniProt P16257); test: Displacement of [3H]PK-11195 from peripheral benzodiazepine receptor in rat heart at 10 uM
[23] = Half life in rat at 1 mg/kg, po; format: ADME, organism-based; conditions: in vivo
[24] = Plasma clearance in mouse at 3 mg/kg, iv; format: ADME, organism-based
[25] = target: Bromodomain and WD repeat-containing protein 1 (Homo sapiens, UniProt Q9NSI6); test: Binding affinity to human WDR9(2) (A1310 to E1430 residues) expressed in bacterial expression system by BROMOscan assay
Peregrin = Peregrin (Homo sapiens, UniProt P55201); test: Binding affinity to human BRPF1 (E627 to G740 residues) expressed in bacterial expression system by BROMOscan assay
Liver [26] = test: Unbound intrinsic clearance in human liver microsomes at 10 uM preincubated for 5 mins followed by NADPH addition measured after 60 mins by HPLC-UV-MS analysis; format: ADME, microsome; conditions: 1 h
Rattus norvegicus [27] = organism: Rattus norvegicus; test: Drug excretion in rat using radiolabelled compound; format: ADME; conditions: in vivo
[28] = target: Bromodomain and PHD finger-containing protein 3 (Homo sapiens, UniProt Q9ULD4); test: Binding affinity to human BRPF3 (E588 to G701 residues) expressed in bacterial expression system by BROMOscan assay
[29] = Fraction unbound in mouse plasma at 1 uM after 4 hrs by LC-MS/MS method; format: ADME, cell-free
Mus musculus [30] = test: Plasma unbound clearance in mouse at 3 mg/kg, iv; format: ADME, organism-based; conditions: in vivo; method in brief: as §1
[31] = Half life in po dosed monkey; format: ADME, organism-based, Macaca mulatta; conditions: rhesus monkey, in vivo
[32] = target: E3 ubiquitin-protein ligase TRIM33 (Homo sapiens, UniProt Q9UPN9); test: Binding affinity to human TRIM33 (PHD, Bromo) (D882 to A1087 residues) expressed in bacterial expression system by BROMOscan assay
[33] = Fraction unbound in rat plasma at 1 uM after 4 hrs by LC-MS/MS method; format: ADME, cell-free
Rattus norvegicus [34] = test: Plasma unbound clearance in rat at 1 mg/kg, iv; format: ADME, organism-based; conditions: in vivo
Method in brief: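 In rats, 1 mg/kg was given by both IV and PO routes. IV clearance is unbound (Cl_p,u, L/hr/kg). FaFg is taken as F/(1-Clp/Qh), using rat Qh 3.8 L/hr/kg. Unbound plasma fraction was determined in rat plasma.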

[35] = Plasma clearance in iv dosed human; format: ADME, organism-based
[36] = target: Transcription intermediary factor 1-alpha (Homo sapiens, UniProt O15164); test: Binding affinity to human TRIM24 (PHD, Bromo) (P790 to P977 residues) expressed in bacterial expression system by BROMOscan assay
[37] = Oral bioavailability in mouse at 10 mg/kg; format: ADME, organism-based; conditions: in vivo; method in brief: as §1
[38] = Intrinsic clearance in human liver microsomes at 10 uM preincubated for 5 mins followed by NADPH addition measured after 60 mins by HPLC-UV-MS analysis; format: ADME, microsome; conditions: read-out: CLH

Bromodomain and PHD finger-containing protein 3, sequence (Q9ULD4 whole entry, the tested form may be a part): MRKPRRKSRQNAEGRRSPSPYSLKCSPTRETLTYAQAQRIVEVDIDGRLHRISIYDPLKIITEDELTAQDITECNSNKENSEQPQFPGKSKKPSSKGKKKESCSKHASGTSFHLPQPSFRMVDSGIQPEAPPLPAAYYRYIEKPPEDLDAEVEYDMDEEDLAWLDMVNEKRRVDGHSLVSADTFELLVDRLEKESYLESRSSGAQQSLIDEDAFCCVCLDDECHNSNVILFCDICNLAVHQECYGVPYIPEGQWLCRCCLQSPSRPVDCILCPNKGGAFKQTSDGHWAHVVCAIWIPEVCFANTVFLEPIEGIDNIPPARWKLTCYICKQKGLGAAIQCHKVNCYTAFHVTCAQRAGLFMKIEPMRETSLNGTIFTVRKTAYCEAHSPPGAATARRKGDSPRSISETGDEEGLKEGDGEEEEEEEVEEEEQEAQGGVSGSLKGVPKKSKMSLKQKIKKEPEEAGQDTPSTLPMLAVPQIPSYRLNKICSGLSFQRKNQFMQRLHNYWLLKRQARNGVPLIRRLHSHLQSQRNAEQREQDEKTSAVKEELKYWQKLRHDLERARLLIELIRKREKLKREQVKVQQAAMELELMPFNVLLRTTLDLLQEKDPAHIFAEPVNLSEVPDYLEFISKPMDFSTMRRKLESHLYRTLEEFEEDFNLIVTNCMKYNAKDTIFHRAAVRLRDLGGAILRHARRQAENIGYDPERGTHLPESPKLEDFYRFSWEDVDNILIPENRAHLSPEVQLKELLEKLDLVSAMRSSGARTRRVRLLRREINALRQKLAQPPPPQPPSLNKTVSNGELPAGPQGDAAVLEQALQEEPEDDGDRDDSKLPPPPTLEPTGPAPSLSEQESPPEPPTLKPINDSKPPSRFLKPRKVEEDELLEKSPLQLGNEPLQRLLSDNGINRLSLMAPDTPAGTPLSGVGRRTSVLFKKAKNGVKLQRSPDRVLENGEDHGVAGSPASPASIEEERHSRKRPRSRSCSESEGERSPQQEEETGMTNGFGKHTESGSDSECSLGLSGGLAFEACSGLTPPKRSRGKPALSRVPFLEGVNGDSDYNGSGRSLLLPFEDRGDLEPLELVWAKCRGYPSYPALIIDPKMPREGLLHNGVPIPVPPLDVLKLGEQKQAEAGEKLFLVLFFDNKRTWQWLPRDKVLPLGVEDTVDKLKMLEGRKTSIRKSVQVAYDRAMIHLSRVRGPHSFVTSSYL
Translocator protein, sequence (P30536 whole entry): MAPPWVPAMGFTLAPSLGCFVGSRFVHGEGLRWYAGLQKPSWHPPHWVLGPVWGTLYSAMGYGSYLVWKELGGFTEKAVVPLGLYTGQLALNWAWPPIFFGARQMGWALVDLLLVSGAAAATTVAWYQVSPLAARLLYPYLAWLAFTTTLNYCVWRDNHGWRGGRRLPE
Bromodomain-containing protein 8, sequence (Q9H0E9 whole entry, the tested form may be a part): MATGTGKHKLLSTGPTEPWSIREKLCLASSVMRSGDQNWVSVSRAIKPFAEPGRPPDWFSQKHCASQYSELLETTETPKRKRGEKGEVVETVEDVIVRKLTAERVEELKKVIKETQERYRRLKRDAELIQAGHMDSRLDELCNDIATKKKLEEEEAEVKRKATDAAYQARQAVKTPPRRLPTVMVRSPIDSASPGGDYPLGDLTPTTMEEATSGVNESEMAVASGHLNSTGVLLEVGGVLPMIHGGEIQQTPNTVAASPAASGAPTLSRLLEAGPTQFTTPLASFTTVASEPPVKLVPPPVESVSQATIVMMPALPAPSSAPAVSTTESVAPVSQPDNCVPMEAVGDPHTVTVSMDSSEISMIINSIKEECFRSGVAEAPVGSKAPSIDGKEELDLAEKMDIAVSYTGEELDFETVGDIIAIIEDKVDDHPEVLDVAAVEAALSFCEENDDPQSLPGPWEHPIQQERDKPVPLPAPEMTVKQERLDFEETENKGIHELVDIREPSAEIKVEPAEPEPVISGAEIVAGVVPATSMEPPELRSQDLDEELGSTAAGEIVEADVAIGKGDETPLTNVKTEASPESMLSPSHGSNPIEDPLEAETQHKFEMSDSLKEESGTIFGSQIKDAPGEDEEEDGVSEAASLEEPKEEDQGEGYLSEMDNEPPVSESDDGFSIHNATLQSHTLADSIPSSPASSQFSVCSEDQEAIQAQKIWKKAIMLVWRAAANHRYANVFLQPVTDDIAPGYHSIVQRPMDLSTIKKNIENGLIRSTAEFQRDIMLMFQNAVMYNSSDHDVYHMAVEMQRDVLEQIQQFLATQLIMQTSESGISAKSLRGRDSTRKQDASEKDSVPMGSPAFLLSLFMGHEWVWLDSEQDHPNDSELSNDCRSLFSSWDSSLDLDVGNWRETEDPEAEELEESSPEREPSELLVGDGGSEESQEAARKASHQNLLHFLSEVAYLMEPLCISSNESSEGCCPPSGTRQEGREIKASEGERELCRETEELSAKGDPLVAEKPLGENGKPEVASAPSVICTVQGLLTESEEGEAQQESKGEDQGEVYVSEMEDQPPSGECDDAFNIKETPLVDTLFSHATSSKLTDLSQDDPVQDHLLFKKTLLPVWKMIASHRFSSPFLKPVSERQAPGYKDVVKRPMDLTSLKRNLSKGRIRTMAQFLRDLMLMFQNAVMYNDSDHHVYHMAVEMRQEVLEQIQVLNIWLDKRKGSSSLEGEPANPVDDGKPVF
Adenosine receptor A1 (Homo sapiens), sequence (P30542 whole entry, the tested form may be a part): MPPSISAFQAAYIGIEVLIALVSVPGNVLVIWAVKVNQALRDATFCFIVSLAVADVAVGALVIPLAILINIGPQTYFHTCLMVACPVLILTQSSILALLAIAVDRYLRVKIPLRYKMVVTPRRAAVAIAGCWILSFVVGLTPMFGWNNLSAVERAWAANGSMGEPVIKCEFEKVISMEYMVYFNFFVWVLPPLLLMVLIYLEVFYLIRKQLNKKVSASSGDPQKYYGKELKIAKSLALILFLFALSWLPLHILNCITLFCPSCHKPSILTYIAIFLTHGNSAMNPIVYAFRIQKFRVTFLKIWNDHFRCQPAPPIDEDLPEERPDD
E3 ubiquitin-protein ligase TRIM33, sequence (Q9UPN9 whole entry, the tested form may be a part): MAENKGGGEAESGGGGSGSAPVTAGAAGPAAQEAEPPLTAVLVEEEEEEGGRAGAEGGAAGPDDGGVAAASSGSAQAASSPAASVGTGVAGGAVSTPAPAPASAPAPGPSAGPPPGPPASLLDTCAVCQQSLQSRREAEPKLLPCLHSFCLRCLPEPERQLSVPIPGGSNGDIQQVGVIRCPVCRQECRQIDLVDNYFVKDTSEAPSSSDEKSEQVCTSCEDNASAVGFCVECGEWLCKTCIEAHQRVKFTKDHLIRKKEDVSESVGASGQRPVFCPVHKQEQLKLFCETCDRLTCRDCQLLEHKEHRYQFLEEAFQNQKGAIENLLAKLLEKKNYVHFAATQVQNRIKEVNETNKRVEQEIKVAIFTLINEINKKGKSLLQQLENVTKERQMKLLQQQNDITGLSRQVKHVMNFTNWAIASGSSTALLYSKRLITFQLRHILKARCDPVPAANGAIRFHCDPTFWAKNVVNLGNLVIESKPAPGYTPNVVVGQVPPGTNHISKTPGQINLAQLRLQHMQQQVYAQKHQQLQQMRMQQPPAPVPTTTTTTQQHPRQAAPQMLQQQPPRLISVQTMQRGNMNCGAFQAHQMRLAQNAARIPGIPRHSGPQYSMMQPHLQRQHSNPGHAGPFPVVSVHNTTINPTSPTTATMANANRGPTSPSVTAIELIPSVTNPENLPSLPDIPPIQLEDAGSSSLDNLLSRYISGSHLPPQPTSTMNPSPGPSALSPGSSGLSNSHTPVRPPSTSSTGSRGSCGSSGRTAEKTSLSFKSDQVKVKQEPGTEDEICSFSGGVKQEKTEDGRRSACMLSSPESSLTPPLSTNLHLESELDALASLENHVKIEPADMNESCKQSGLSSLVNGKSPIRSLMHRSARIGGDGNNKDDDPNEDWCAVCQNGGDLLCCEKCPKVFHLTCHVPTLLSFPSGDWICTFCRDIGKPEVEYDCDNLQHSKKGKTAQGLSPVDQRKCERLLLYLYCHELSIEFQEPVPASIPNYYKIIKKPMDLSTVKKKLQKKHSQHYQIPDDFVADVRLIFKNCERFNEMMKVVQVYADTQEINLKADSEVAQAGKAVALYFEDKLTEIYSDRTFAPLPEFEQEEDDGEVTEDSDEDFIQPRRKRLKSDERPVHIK
Bromodomain-containing protein 9, sequence (Q9H8M2 whole entry, the tested form may be a part): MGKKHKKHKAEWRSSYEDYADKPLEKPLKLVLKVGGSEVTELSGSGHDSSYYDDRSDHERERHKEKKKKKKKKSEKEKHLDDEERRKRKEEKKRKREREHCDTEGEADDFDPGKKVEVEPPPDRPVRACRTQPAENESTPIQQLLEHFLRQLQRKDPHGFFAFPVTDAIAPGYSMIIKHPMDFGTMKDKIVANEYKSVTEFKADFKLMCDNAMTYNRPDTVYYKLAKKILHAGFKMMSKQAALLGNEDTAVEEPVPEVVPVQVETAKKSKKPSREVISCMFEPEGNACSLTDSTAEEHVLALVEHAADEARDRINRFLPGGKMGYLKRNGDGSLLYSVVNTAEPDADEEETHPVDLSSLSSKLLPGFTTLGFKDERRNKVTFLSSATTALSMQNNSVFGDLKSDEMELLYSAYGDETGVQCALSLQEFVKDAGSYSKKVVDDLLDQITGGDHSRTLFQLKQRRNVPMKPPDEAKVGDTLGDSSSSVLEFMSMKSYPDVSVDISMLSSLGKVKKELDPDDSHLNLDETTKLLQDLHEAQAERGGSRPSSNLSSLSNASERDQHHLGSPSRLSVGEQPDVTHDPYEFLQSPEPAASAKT
Translocator protein (Rattus norvegicus), sequence (P16257 whole entry, looked up): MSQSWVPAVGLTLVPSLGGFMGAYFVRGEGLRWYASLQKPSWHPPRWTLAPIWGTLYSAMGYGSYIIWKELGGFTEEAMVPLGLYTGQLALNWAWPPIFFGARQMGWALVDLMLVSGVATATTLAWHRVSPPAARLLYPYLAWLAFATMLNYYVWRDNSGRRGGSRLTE

CL free (Liver [1]): 550 mL/min/kg
CL/F [2]: 83.8 mL/min
CL free (Liver [3]): < 81.7 mL/min/kg
clearance [4]: 5.5 mL/min/kg
CLint scaled [5]: 51.7 mL/min/kg
Ki [6]: 0.0022 µM
half-life [7]: 2.7 h
IC50 (Translocator protein): 0.8 µM
inhibition [8]: 87%
bioavailability [9]: 41%
Kd [10]: > 1 µM
fAUC (Rattus norvegicus [11]): 0.27 µM·h
CLint scaled [12]: 66.7 mL/min/kg
Kd [13]: > 1 µM
inhibition [14]: 97%
Kd [15]: < 0.01 µM
Kd [16]: > 1 µM
Kd [17]: > 1 µM
Ki [18]: 0.0122 µM
CLint scaled [19]: 51.7 mL/min/kg
fAUC (Mus musculus [21]): 0.63 µM·h
inhibition [22]: 86%
half-life [23]: 2.6 h
clearance [24]: 8.33 mL/min/kg
Kd [25]: > 1 µM
Kd (Peregrin): > 1 µM
CL free (Liver [26]): < 48.3 mL/min/kg
Drug excretion (Rattus norvegicus [27]): 76 %ID
Kd [28]: > 1 µM
fraction unbound at 4 h, 1 µM [29]: 0.02
clearance (Mus musculus [30]): 317 mL/min/kg
half-life [31]: 4.4 h
Kd [32]: > 1 µM
fraction unbound at 4 h, 1 µM [33]: 0.023
clearance (Rattus norvegicus [34]): 450 mL/min/kg
clearance [35]: 2.33 mL/min/kg
Kd [36]: > 1 µM
bioavailability [37]: 68 to 83%
CLint scaled at 10 µM [38]: < 25 mL/min/kg
SMILES: CCS(=O)(=O)Nc1ccc(Oc2ccc(F)cc2F)c(-c2cn(C)c(=O)c3[nH]ccc23)c1 [MIVEBRESIB]
Cp (Mus musculus [20]): 0.03 to 0.1 µM
